≈ marks a conversion by molar mass, not a printed value.
Assays:
[1] = test system: Tobacco mosaic virus; assay: Antiviral activity against Tobacco mosaic virus (TMV) inoculated in Nicotiana tabacum cv. K326 leaves assessed as inhibition of virus multiplication at 0.1 mg/ml at 25 degC measured after 48 hr by indirect ELISA/leaf-disk method; assay type: functional
Outline: (§1)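 N. tabacum cv. K326 leaves mechanically inoculated with TMV at 10 µg/mL. After 7 h, 10-mm disks were floated on compound solutions (DMSO, diluted with water) for 48 h at 25 ± 1 °C. Solvent-only and healthy-leaf disks were controls; six repetitions. Ground disks were assayed by indirect ELISA (OD405) against an in-plate TMV standard curve. Inhibition was calculated relative to the solvent control.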

[2] = test system: Tobacco mosaic virus; assay: Antiviral activity against Tobacco mosaic virus (TMV) inoculated in Nicotiana tabacum cv. K326 leaves assessed as inhibition of virus multiplication at 0.2 mg/ml at 25 degC measured after 48 hr by indirect ELISA/leaf-disk method; assay type: functional; outline: as §1
[3] = test system: Tobacco mosaic virus; assay: Antiviral activity against Tobacco mosaic virus (TMV) inoculated in Nicotiana tabacum cv. K326 leaves assessed as inhibition of virus multiplication at 0.05 mg/ml at 25 degC measured after 48 hr by indirect ELISA/leaf-disk method; assay type: functional; outline: as §1
[4] = test system: Tobacco mosaic virus; assay: Antiviral activity against Tobacco mosaic virus (TMV) inoculated in Nicotiana tabacum cv. K326 leaves assessed as inhibition of virus multiplication at 0.4 mg/ml at 25 degC measured after 48 hr by indirect ELISA/leaf-disk method; assay type: functional; outline: as §1
[5] = test system: Tobacco mosaic virus; assay: Antiviral activity against Tobacco mosaic virus (TMV) inoculated in Nicotiana tabacum cv. K326 leaves assessed as inhibition of virus multiplication at 25 degC measured after 48 hr by indirect ELISA/leaf-disk method; assay type: functional, organism-based; outline: as §1
[6] = test system: Tobacco mosaic virus; assay: Antiviral activity against Tobacco mosaic virus (TMV) inoculated in Nicotiana tabacum cv. K326 leaves assessed as inhibition of virus multiplication at 0.025 mg/ml at 25 degC measured after 48 hr by indirect ELISA/leaf-disk method; assay type: functional; outline: as §1

Question: Which inhibition at 100 µg/mL [1] does the source give for `CC1(C)CC[C@]2(C(=O)O[C@@H]3O[C@H](CO)[C@@H](O)[C@H](O)[C@H]3O)CC[C@]3(C)C(=CC[C@@H]4[C@@]5(C)CC[C@H](O)C(C)(C)[C@@H]5CC[C@]43C)[C@@H]2[C@@H]1O` here?
Answer: The inhibition at 100 µg/mL was 65.7%.

Question: What about the inhibition at 200 µg/mL [2] of the same compound?
Answer: Its inhibition at 200 µg/mL is 84.5%.

Question: What about the inhibition at 50 µg/mL [3] of the same compound?
Answer: Its inhibition at 50 µg/mL is 25.3%.

Question: And the inhibition at 400 µg/mL [4]?
Answer: The inhibition at 400 µg/mL was 89.2%.

Question: What about the EC50 [5] of the same compound?
Answer: The EC50 was 80 µg/mL (≈ 126 µM).

Question: And the inhibition at 25 µg/mL [6]?
Answer: The inhibition at 25 µg/mL was 7.6%.

Question: How did the inhibition at 100 µg/mL [1] turn out when `CC1(C)CC[C@]2(C(=O)O[C@@H]3O[C@H](CO)[C@@H](O)[C@H](O)[C@H]3O)CC[C@]3(C)C(=CC[C@@H]4[C@@]5(C)CC[C@H](O[C@@H]6OC[C@@H](O)[C@H](O)[C@H]6O)[C@@](C)(CO)[C@@H]5CC[C@]43C)[C@@H]2[C@@H]1O` [OBLONGANOSIDE M] was run?
Answer: The inhibition at 100 µg/mL was 61.5%.

Question: And the inhibition at 200 µg/mL [2]?
Answer: The inhibition at 200 µg/mL was 78.5%.

Question: What about the inhibition at 50 µg/mL [3] of the same compound?
Answer: Its inhibition at 50 µg/mL is 32.7%.

Question: And the inhibition at 400 µg/mL [4]?
Answer: The inhibition at 400 µg/mL was 85.3%.

Question: And the EC50 [5]?
Answer: Its EC50 is 85 µg/mL (≈ 109 µM).

Question: What about the inhibition at 25 µg/mL [6] of the same compound?
Answer: The inhibition at 25 µg/mL was 5.2%.

Question: `C[C@@H]1CC[C@]2(C(=O)O[C@@H]3O[C@H](CO)[C@@H](O)[C@H](O)[C@H]3O)CC[C@]3(C)C(=CC[C@@H]4[C@@]5(C)C[C@@H](O)[C@H](O)[C@@](C)(CO)[C@@H]5CC[C@]43C)[C@@H]2[C@]1(C)O` [NIGAICHIGOSIDE F1] was tested. Which inhibition at 200 µg/mL [2] did it give?
Answer: The inhibition at 200 µg/mL was 24.9%.

Question: Which inhibition at 200 µg/mL [2] does the source give for `C[C@@H]1CC[C@]2(C(=O)O[C@@H]3O[C@H](CO)[C@@H](O)[C@H](O)[C@H]3O)CC[C@]3(C)C(=CC[C@@H]4[C@@]5(C)CC[C@H](O)C(C)(C)[C@@H]5CC[C@]43C)[C@@H]2[C@]1(C)O` here?
Answer: The inhibition at 200 µg/mL was 27%.

Question: How did the inhibition at 200 µg/mL [2] turn out when `C[C@@H]1CC[C@]2(C(=O)O[C@@H]3O[C@H](CO)[C@@H](O)[C@H](O)[C@H]3O)CC[C@]3(C)C(=CC[C@@H]4[C@@]5(C)CC[C@H](O[C@@H]6OC[C@@H](O)[C@H](O)[C@H]6O)C(C)(C)[C@@H]5CC[C@]43C)[C@@H]2[C@]1(C)O` [OBLONGANOSIDE H] was run?
Answer: The inhibition at 200 µg/mL was 37.4%.

Question: With `CC1(C)CC[C@]2(C(=O)O[C@@H]3O[C@H](CO)[C@@H](O)[C@H](O)[C@H]3O)CC[C@]3(C)C(=CC[C@@H]4[C@@]5(C)CC[C@H](O[C@@H]6OC[C@@H](O)[C@H](O)[C@H]6O)C(C)(C)[C@@H]5CC[C@]43C)[C@@H]2[C@@H]1O` [OBLONGANOSIDE K] as the compound, how does the inhibition at 100 µg/mL [1] read?
Answer: The inhibition at 100 µg/mL was 63.9%.

Question: What about the inhibition at 200 µg/mL [2] of the same compound?
Answer: Its inhibition at 200 µg/mL is 85.7%.

Question: What about the inhibition at 50 µg/mL [3] of the same compound?
Answer: Its inhibition at 50 µg/mL is 31.4%.

Question: What about the inhibition at 400 µg/mL [4] of the same compound?
Answer: Its inhibition at 400 µg/mL is 88.5%.

Question: And the EC50 [5]?
Answer: Its EC50 is 76 µg/mL (≈ 99.1 µM).

Question: And the inhibition at 25 µg/mL [6]?
Answer: The inhibition at 25 µg/mL was 13.1%.

Question: Which inhibition at 200 µg/mL [2] does the source give for `CC1(C)[C@@H](O[C@@H]2OC[C@@H](O)[C@H](O)[C@H]2O)CC[C@]2(C)[C@H]3CC=C4[C@@H]5C[C@](C)(CO)CC[C@]5(C(=O)O[C@@H]5O[C@H](CO)[C@@H](O)[C@H](O)[C@H]5O)CC[C@@]4(C)[C@]3(C)CC[C@@H]12` [OBLONGANOSIDE L] here?
Answer: Its inhibition at 200 µg/mL is 46.9%.

Question: `C[C@@H]1CC[C@]2(C(=O)O[C@@H]3O[C@H](CO)[C@@H](O)[C@H](O)[C@H]3O)CC[C@]3(C)C(=CC[C@@H]4[C@@]5(C)CC[C@@H]6O[C@H](CO)OC[C@@]6(C)[C@@H]5CC[C@]43C)[C@@H]2[C@]1(C)O` [OBLONGANOSIDE J] was tested. Which inhibition at 200 µg/mL [2] did it give?
Answer: The inhibition at 200 µg/mL was 28.1%.

Question: How did the inhibition at 200 µg/mL [2] turn out when `C[C@@H]1CC[C@]2(C(=O)O[C@@H]3O[C@H](CO)[C@@H](O)[C@H](O)[C@H]3O)CC[C@]3(C)C(=CC[C@@H]4[C@@]5(C)CC[C@H](O[C@@H]6OC[C@@H](O)[C@H](O)[C@H]6O)[C@@](C)(CO)[C@@H]5CC[C@]43C)[C@@H]2[C@]1(C)O` [OBLONGANOSIDE I] was run?
Answer: Its inhibition at 200 µg/mL is 31.7%.

Question: How did the inhibition at 200 µg/mL [2] turn out when `C[C@@H]1CC[C@]2(C(=O)O[C@@H]3O[C@H](CO)[C@@H](O)[C@H](O)[C@H]3O)CC[C@]3(C)C(=CC[C@@H]4[C@@]5(C)CC[C@H](O)[C@@](C)(CO)[C@@H]5CC[C@]43C)[C@@H]2[C@]1(C)O` [PEDUNCULOSIDE] was run?
Answer: The inhibition at 200 µg/mL was 41.5%.

Source: ChEMBL document CHEMBL3045729, “Anti-tobacco mosaic virus (TMV) triterpenoid saponins from the leaves of Ilex oblonga” (J Agric Food Chem, 2007)
